Laboratory results: paper PMC3878182 (Xenobiotica; the fate of foreign compounds in biological …, 2013)

Legend:
[1] = tested on: hippocampal slice cultures; test: LDH release in hippocampal slice cultures; format: cell-based, Sprague Dawley rats (PND4 pups); conditions: ethanol 200 mM, 14 d exposure
Procedure, shortened: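 Hippocampi from PND4 pups of timed-pregnant Sprague Dawley rats were cultured as slices. From 5 DIV, racemic test compound or vehicle (0.1 % DMSO) was added to 1 mL medium, renewed every 2 days for 14 days. LDH release was measured with a membrane-integrity fluorescence kit. Mean ± SEM, n = 2 wells per group.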

liver tissue slices [2] = test: Formation of hydroxylated PCB 136 metabolites in liver tissue slices; format: in vitro ADME, Sprague-Dawley rats; conditions: for Metabolite formation, slices / Metabolite formation, medium: 2 h; for Metabolite as percent of ΣOH-PCB: slices plus medium
liver tissue slices [3] = test: Enantioselective analysis; format: in vitro ADME, Sprague-Dawley rats; conditions: for Enantiomeric enrichment: liver slices from PB- and DEX-treated male and female rats incubated with racemic PCB 136
Procedure, shortened: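 Liver slices from PB- or DEX-pretreated rats, two per vial in 2 mL K-H buffer, were incubated with racemic test compound (final 5 μM, from DMSO) for 2 h at 37 °C under 5% CO2/95% air in a dynamic system. Triplicate incubations were run per animal. Hydroxylated metabolites were methylated; atropisomers were separated on Chirasil-Dex (5-OH) or Cyclosil-B (4-OH) columns. EF = Area E(2)/(Area E(1) + Area E(2)).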

[4] = tested on: hippocampal slice cultures; test: Propidium iodide; format: cell-based, Sprague Dawley rats (PND4 pups); conditions: glutamate 20 mM, positive control, 3 d exposure
[5] = Effect of inducer treatment on body and liver weights of rats; format: in vivo, Sprague-Dawley rats; conditions: i.p. inducer treatment
liver tissue slices [6] = test: Liver slice viability; format: cell-based, Sprague-Dawley rats; conditions: 2 h
Procedure, shortened: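 Liver slices came from adult rats, either naive or pretreated with PB or DEX, taken 24 h after the last dose into cold Krebs-Henseleit buffer, pH 7.5. Two slices per vial in 2 mL buffer received test compound (final 5 μM) or DMSO, 2 h, 37 °C, 5 % CO2/95 % air. LDH in medium and homogenate gave % release = A1×D1/(A1×D1+A2×D2); viable was <30 %.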

CYP1A2 = test: Hepatic P450 transcript levels; format: in vivo, Sprague-Dawley rats
ryanodine receptor (RyR) = conditions: enantioselective; ref Pessah et al., 2009; cited from earlier work
[7] = DEX-treated female rats, PCB 136 5 μM (10 nmol)
[8] = DEX-treated female rats, PCB 136 5 μM
[9] = DEX-treated male rats, PCB 136 5 μM (10 nmol)
[10] = DEX-treated male rats, PCB 136 5 μM
[11] = PB-treated female rats, PCB 136 5 μM (10 nmol)
[12] = PB-treated female rats, PCB 136 5 μM
[13] = PB-treated male rats, PCB 136 5 μM (10 nmol)
[14] = PB-treated male rats, PCB 136 5 μM
[15] = naïve control (CTL) female rats, PCB 136 5 μM (10 nmol), ND, not detected
[16] = naïve control (CTL) female rats, PCB 136 5 μM, ND, not detected
[17] = naïve control (CTL) female rats
[18] = naïve control (CTL) male rats, PCB 136 5 μM (10 nmol), ND, not detected
[19] = naïve control (CTL) male rats, PCB 136 5 μM, ND, not detected
[20] = PB-treated male rats, PCB 136 5 μM (10 nmol), ND, not detected

Compound | Metabolite formation, slices (liver tissue slices [2]; [7]) [pmol] | Metabolite formation, slices (liver tissue slices [2]; [8]) [ng/mg protein] | Metabolite as percent of ΣOH-PCB (liver tissue slices [2]; DEX-treated female rats) [%] | Metabolite formation, slices (liver tissue slices [2]; [9]) [pmol] | Metabolite formation, slices (liver tissue slices [2]; [10]) [ng/mg protein] | Metabolite as percent of ΣOH-PCB (liver tissue slices [2]; DEX-treated male rats) [%] | Metabolite formation, slices (liver tissue slices [2]; [11]) [pmol] | Metabolite formation, slices (liver tissue slices [2]; [12]) [ng/mg protein] | Metabolite as percent of ΣOH-PCB (liver tissue slices [2]; PB-treated female rats) [%] | Metabolite formation, slices (liver tissue slices [2]; [13]) [pmol] | Metabolite formation, slices (liver tissue slices [2]; [14]) [ng/mg protein] | Metabolite as percent of ΣOH-PCB (liver tissue slices [2]; PB-treated male rats) [%] | Enantiomeric enrichment (liver tissue slices [3]) | other results
CCO [ethanol, reference compound] | – | – | – | – | – | – | – | – | – | – | – | – | – | LDH release relative to vehicle controls [1]: significantly increased LDH release
Oc1cc(Cl)c(-c2c(Cl)ccc(Cl)c2Cl)c(Cl)c1Cl [4-OH-PCB 136, 2,2′,3,3′,6,6′-hexachlorobiphenyl-4-ol] | 24 ± 19 | 0.5 ± 0.3 | 7.7 ± 3.5 | 26 ± 5 | 0.4 ± 0.1 | 4.3 ± 0.7 | 30 ± 4 | 0.7 ± 0.0 | 5.8 ± 1.0 | 15 ± 5 | 0.3 ± 0.1 | 1.5 ± 0.2 | – | 4-OH-PCB 136 levels relative to 5-OH-PCB 136 levels (times higher) (liver tissue slices [2]; liver slices from female CTL rats): approximately 3 times; Metabolite formation, slices (liver tissue slices [2]; [15]): 33 ± 4 pmol; Metabolite formation, slices (liver tissue slices [2]; [16]): 0.7 ± 0.1 ng/mg protein; Metabolite as percent of ΣOH-PCB (liver tissue slices [2]; [17]): 75 ± 16%; Metabolite formation, slices (liver tissue slices [2]; [18]): 60 ± 30 pmol; Metabolite formation, slices (liver tissue slices [2]; [19]): 1.0 ± 0.5 ng/mg protein; Metabolite as percent of ΣOH-PCB (liver tissue slices [2]; naïve control (CTL) male rats): 57 ± 5%
Oc1cc(Cl)c(Cl)c(-c2c(Cl)ccc(Cl)c2Cl)c1Cl [5-OH-PCB 136, 2,2′,3,3′,6,6′-hexachlorobiphenyl-5-ol] | 240 ± 110 | 4.9 ± 1.1 | 91 ± 4 | 495 ± 95 | 7.7 ± 1.2 | 95 ± 1 | 490 ± 100 | 11 ± 1.3 | 93 ± 1 | 900 ± 220 | 16.0 ± 2.0 | 93 ± 4 | – | Metabolite formation, medium (liver tissue slices [2]; DEX-treated male rats, PCB 136 5 μM (10 nmol), ND, not detected): 80 ± 37 pmol; Metabolite formation, medium (liver tissue slices [2]; [20]): 115 ± 22 pmol; Metabolite formation, slices (liver tissue slices [2]; [15]): 12 ± 10 pmol; Metabolite formation, slices (liver tissue slices [2]; [16]): 0.3 ± 0.2 ng/mg protein; Metabolite as percent of ΣOH-PCB (liver tissue slices [2]; [17]): 25 ± 16%; Metabolite formation, slices (liver tissue slices [2]; [18]): 50 ± 10 pmol; Metabolite formation, slices (liver tissue slices [2]; [19]): 0.7 ± 0.2 ng/mg protein; Metabolite as percent of ΣOH-PCB (liver tissue slices [2]; naïve control (CTL) male rats): 43 ± 5%; Enantiomeric fraction (EF) (liver tissue slices [3]; liver slices from PB- and DEX-treated male and female rats, racemic PCB 136 5 μM, 2 h, EF = Area E(2)/(Area E(1) + Area E(2)), range over groups): 0.69–0.74
Oc1cc(Cl)c(Cl)c(-c2c(Cl)ccc(Cl)c2Cl)c1Cl [E(2)-5-OH-PCB] | – | – | – | – | – | – | – | – | – | – | – | – | enriched to a similar extent | –
Oc1c(O)c(Cl)c(-c2c(Cl)ccc(Cl)c2Cl)c(Cl)c1Cl [4,5-diOH-PCB 136, 2,2′,3,3′,6,6′-hexachlorobiphenyl-4,5-diol] | 3 ± 1 | 0.1 ± 0.0 | 1.3 ± 0.3 | 6 ± 2 | 0.1 ± 0.0 | 0.9 ± 0.3 | 6 ± 3 | 0.1 ± 0.1 | 1.0 ± 0.4 | 32 ± 15 | 0.6 ± 0.3 | 5.6 ± 3.6 | – | Metabolite formation, medium (liver tissue slices [2]; [20]): 24 ± 34 pmol; Metabolite level in tissue slices (liver tissue slices [2]; tissue slices from CTL rats): below the detection limit
Oc1cc(Cl)c(-c2c(Cl)ccc(Cl)c2Cl)c(Cl)c1Cl [E(1)-4-OH-PCB] | – | – | – | – | – | – | – | – | – | – | – | – | enriched | –
N[C@@H](CCC(=O)O)C(=O)O [glutamate, reference compound] | – | – | – | – | – | – | – | – | – | – | – | – | – | PI uptake [4]: significantly increased PI uptake
C[C@@H]1C[C@H]2[C@@H]3CCC4=CC(=O)C=C[C@]4(C)[C@@]3(F)[C@@H](O)C[C@]2(C)[C@@]1(O)C(=O)CO [Dexamethasone (DEX), dexamethasone] | – | – | – | – | – | – | – | – | – | – | – | – | – | Liver weight ([5]; female rats): 12.1 ± 0.2 g; Percent change in body weight ([5]; female rats): −12.0 ± 4.4 %; Liver weight ([5]; male rats): 16.8 ± 0.6 g; Percent change in body weight ([5]; male rats): −17.0 ± 0.7 %; LDH release (liver tissue slices [6]; liver tissue slices from DEX pretreated female rats): 19.6 ± 10.4%; LDH release (liver tissue slices [6]; liver tissue slices from DEX pretreated male rats): 10.4 ± 3.6%; CYP1A2 transcript level vs CTL (CYP1A2; liver slices from female rats): not significantly changed; CYP1A2 transcript level vs CTL (CYP1A2; liver slices from male rats): not changed
Clc1ccc(Cl)c(-c2c(Cl)ccc(Cl)c2Cl)c1Cl [(−)-PCB 136] | – | – | – | – | – | – | – | – | – | – | – | – | slightly enriched | Sensitization of RyR (ryanodine receptor (RyR)): active
